# Measured values reported in ChEMBL document CHEMBL3232915, “Discovery, optimization, and characterization of novel D2 dopamine receptor selective antagonists” (J Med Chem, 2014).
# Assays:
# [1] = molecular target: T1, D(2) dopamine receptor (Homo sapiens, UniProt P14416); test: Antagonist activity at D2 receptor (unknown origin) expressed in Flp-In TREx 293 cells coexpressing chimeric Gqi5 protein assessed as calcium accumulation by Fluo-8AM dye based fluorescence analysis; assay type: functional, cell-based
# T1 sequence (P14416 whole entry): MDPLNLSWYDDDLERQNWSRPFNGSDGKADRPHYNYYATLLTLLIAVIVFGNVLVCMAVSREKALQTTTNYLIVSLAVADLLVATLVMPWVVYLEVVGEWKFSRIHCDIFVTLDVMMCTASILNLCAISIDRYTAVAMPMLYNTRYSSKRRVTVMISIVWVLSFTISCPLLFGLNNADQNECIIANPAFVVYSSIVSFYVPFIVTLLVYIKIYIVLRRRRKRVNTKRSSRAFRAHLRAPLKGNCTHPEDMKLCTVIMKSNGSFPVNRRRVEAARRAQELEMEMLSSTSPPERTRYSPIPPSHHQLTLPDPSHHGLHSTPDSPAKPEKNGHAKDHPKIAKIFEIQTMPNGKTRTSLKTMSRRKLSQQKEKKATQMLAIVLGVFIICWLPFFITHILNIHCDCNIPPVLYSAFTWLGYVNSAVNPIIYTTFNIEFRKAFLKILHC
# [2] = system: Plasma; test: Stability of the compound in human plasma assessed as compound remaining after 2 hrs; assay type: ADME, cell-free
# [3] = system: Caco-2; test: Apparent permeability from apical to basolateral side in human Caco2 cells; assay type: ADME, cell-based
# [4] = system: Caco-2; test: Apparent permeability from basolateral to apical side in human Caco2 cells; assay type: ADME, cell-based
# [5] = system: Brain; test: Cmax in C57BL/6 mouse brain at 30 mg/kg, ip administered as single dose measured within 15 mins after drug challenge; assay type: ADME, organism-based; set-up: dose 30 mg/kg, route intraperitoneal; settings: in vivo, 0.25 h
# Summary of the method: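 Male C57BL/6 mice (N = 3) got a single 30 mg/kg ip dose in 10% NMP + 20% PEG 400 + 70% of 25% HP-β-CD in water. Plasma and brain concentration–time profiles were measured.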
# [6] = system: Liver; test: Intrinsic half-life in mouse liver microsomes; assay type: ADME
# [7] = molecular target: T2, D(3) dopamine receptor (Homo sapiens, UniProt P35462); test: Displacement of [3H]methylspiperone from human D3 receptor expressed in HEK293 cell membrane after 90 mins by scintillation counting analysis; assay type: cell membranes
# T2 sequence (P35462 whole entry): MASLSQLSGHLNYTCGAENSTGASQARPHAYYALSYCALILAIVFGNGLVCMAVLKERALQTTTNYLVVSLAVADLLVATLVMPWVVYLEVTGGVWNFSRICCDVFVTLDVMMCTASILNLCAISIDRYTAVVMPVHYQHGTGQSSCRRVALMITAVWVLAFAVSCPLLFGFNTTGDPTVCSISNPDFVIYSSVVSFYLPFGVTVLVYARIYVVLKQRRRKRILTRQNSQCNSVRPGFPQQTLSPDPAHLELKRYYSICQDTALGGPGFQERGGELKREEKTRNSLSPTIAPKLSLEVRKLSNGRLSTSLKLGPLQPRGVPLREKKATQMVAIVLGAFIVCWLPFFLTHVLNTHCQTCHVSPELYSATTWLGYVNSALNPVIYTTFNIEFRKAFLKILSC
# [8] = Aqueous kinetic solubility of the compound in PBS buffer; assay type: physicochemical
# [9] = system: Plasma; test: Stability of the compound in mouse plasma assessed as compound remaining after 2 hrs; assay type: ADME, cell-free
# [10] = molecular target: T1, D(2) dopamine receptor; test: Antagonist activity at ProLink-tagged D2 receptor (unknown origin) expressed in CHO cells assessed as inhibition of dopamine-stimulated beta-arrestin binding treated for 90 mins prior to dopamine challenge by PathHunter DiscoveRx assay; assay type: cell-based
# [11] = molecular target: T2, D(3) dopamine receptor; test: Antagonist activity at ProLink-tagged D3 receptor (unknown origin) expressed in CHO cells assessed as inhibition of dopamine-stimulated beta-arrestin binding treated for 90 mins prior to dopamine challenge by PathHunter DiscoveRx assay; assay type: cell-based
# [12] = molecular target: T1, D(2) dopamine receptor; test: Displacement of [3H]methylspiperone from human D2L receptor expressed in HEK cell membrane after 90 mins by scintillation counting analysis; assay type: cell membranes, HEK293
# [13] = system: CHO; test: Ratio of AC50 for ProLink-tagged D3 receptor (unknown origin) expressed in CHO cells to AC50 for ProLink-tagged D2 receptor (unknown origin) expressed in CHO cells by beta-arrestin assay; assay type: cell-based; settings: Homo sapiens
# [14] = system: HEK293; test: Ratio of Ki for human D3 receptor expressed in HEK293 cell membrane to Ki for human D2L receptor expressed in HEK cell membrane; assay type: cell-based
# Summary of the method: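 Competition binding with [3H]methylspiperone on membranes from stable HEK cells. […] Incubation 90 min at room temperature in EBSS with sodium metabisulfite, nonspecific binding with 4 µM (+)-butaclamol, then GF/C filtration and scintillation counting. Ki from IC50 via Cheng–Prusoff.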
compound,measurement,setting,value
CN1C(=O)c2ccccc2[S+]([O-])c2ccc(C(=O)NCCN3CCCCC3)cc21 (racemic),AC50,[1],112 nM
CN1C(=O)c2ccccc2[S+]([O-])c2ccc(C(=O)NCc3ccccn3)cc21 (racemic),AC50,[1],11200 nM
CN1C(=O)c2ccccc2[S+]([O-])c2ccc(C(=O)NCc3ccccc3)cc21 (racemic),AC50,[1],223 nM
CN1C(=O)c2ccccc2[S@+]([O-])c2ccc(C(=O)NCCc3cccs3)cc21,Stability,[2],98.4%
same,Papp,[3],18.8 ×10⁻⁶ cm/s
same,Papp,[4],23.8 ×10⁻⁶ cm/s
same,Cmax,[5],4.19 µmol/kg
same,t1/2,[6],24.7 min
same,Ki,[7],4100 nM
same,Kinetic_solubility,[8],113.3 µM
same,Stability,[9],95.2%
COc1ccc(CNC(=O)c2ccc3c(c2)NC(=O)c2ccccc2[S+]3[O-])cc1 (racemic),AC50,[1],887 nM
CCN1C(=O)c2ccccc2[S+]([O-])c2ccc(C(=O)NCc3cccc(OC)c3)cc21 (racemic),AC50,[1],112 nM
CCN1C(=O)c2ccccc2[S+]([O-])c2ccc(C(=O)NC(C)c3ccccc3)cc21 (racemic),AC50,[1],560 nM
CCN1C(=O)c2ccccc2[S@+]([O-])c2ccc(C(=O)NCc3ccc(C#N)cc3)cc21,AC50,[1],112 nM
same,AC50,[10],257 nM
same,AC50,[11],1620 nM
same,Ki,[12],23 nM
same,Ki,[7],130 nM
same,Ratio,[13],6.3
same,Ratio Ki,[14],5.7
CN1C(=O)c2ccccc2[S+]([O-])c2ccc(C(=O)NCCc3cccs3)cc21 (racemic),AC50,[1],89 nM
same,AC50,[10],913 nM
same,AC50,[11],20400 nM
same,Ki,[12],190 nM
same,Ki,[7],9200 nM
CCN1C(=O)c2ccccc2S(=O)(=O)c2ccc(C(=O)NCc3ccc(OC)cc3)cc21,AC50,[1],> 77000 nM
CN1C(=O)c2ccccc2[S+]([O-])c2ccc(C(=O)NCCN3CCCC3)cc21 (racemic),AC50,[1],89 nM
CCN1C(=O)c2ccccc2[S+]([O-])c2ccc(C(=O)NCc3ccc(C#N)cc3)cc21 (racemic),AC50,[1],141 nM
CN1C(=O)c2ccccc2[S+]([O-])c2ccc(C(=O)NCc3ccc(Br)cc3)cc21 (racemic),AC50,[1],71 nM
CN1C(=O)c2ccccc2[S+]([O-])c2ccc(C(=O)Nc3ccccc3)cc21 (racemic),AC50,[1],1580 nM
CCN1C(=O)c2ccccc2[S+]([O-])c2ccc(C(=O)NCc3ccc(SC)cc3)cc21 (racemic),AC50,[1],223 nM
CCN1C(=O)c2ccccc2[S+]([O-])c2ccc(C(=O)NCc3ccc(F)cc3)cc21 (racemic),AC50,[1],89 nM
CN1C(=O)c2ccccc2[S+]([O-])c2ccc(C(=O)NCc3ccc(F)cc3)cc21 (racemic),AC50,[1],353 nM
CCN1C(=O)c2ccccc2[S+]([O-])c2ccc(C(=O)NCc3ccc(C(F)(F)F)cc3)cc21 (racemic),AC50,[1],141 nM
CCN1C(=O)c2ccccc2[S+]([O-])c2ccc(NC(=O)Cc3ccc(OC)cc3)cc21 (racemic),AC50,[1],705 nM
CCN1C(=O)c2ccccc2[S@+]([O-])c2ccc(C(=O)NCc3ccc(F)cc3)cc21,AC50,[1],56 nM
same,AC50,[10],576 nM
same,AC50,[11],3240 nM
same,Ki,[12],90 nM
same,Ki,[7],230 nM
same,Ratio,[13],5.6
same,Ratio Ki,[14],2.6
CCN1C(=O)c2ccccc2[S@+]([O-])c2ccc(C(=O)N[C@H](C)c3ccc4ccccc4c3)cc21,AC50,[1],353 nM
same,AC50,[10],2890 nM
same,AC50,[11],32400 nM
same,Ki,[12],290 nM
same,Ki,[7],3400 nM
same,Ratio,[13],11.2
same,Ratio Ki,[14],11.7
CCCN1C(=O)c2ccccc2[S+]([O-])c2ccc(C(=O)NCc3ccc(OC)cc3)cc21 (racemic),AC50,[1],705 nM
CCN1C(=O)c2ccccc2[S@+]([O-])c2ccc(C(=O)N[C@H](C)c3ccc(Br)cc3)cc21,AC50,[1],223 nM
same,AC50,[10],1290 nM
same,AC50,[11],9130 nM
same,Ki,[12],530 nM
same,Ki,[7],880 nM
same,Ratio,[13],7.1
same,Ratio Ki,[14],1.7
CCN1C(=O)c2ccccc2[S+]([O-])c2ccc(NC(=O)Cc3ccc(F)cc3)cc21 (racemic),AC50,[1],223 nM
CN1C(=O)c2ccccc2[S@+]([O-])c2ccc(C(=O)NCc3ccc(Cl)cc3)cc21,AC50,[1],280 nM
same,AC50,[10],2890 nM
same,AC50,[11],10200 nM
same,Ratio,[13],4.5
CCN1C(=O)c2ccccc2[S+]([O-])c2ccc(C(=O)NCc3cc(OC)c(OC)c(OC)c3)cc21 (racemic),AC50,[1],1770 nM
